Publication PMC9112330 (ACS Infectious Diseases, 2022)

Assay: In vivo fluorescence bioimaging / biodistribution
Set-up: species or system mouse
Details: n = 2
Summary of the method: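 AF680 was attached through a cysteine inserted between the PNA and the dendron, by maleimide coupling. Two NMRI-nu mice received 200 μL of 10 μM labelled conjugate. Under 2% isoflurane, epifluorescence was imaged at 675/720 nm from pre-injection to 48 h, followed by an ex vivo organ scan. Body and kidney ROI signals were expressed as % of initial signal (Y0, from linear regression of the first three points), and half-life came from one-phase decay fit.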

H-(Gbu)8-(DAB)4-(DAB)2-DAB-Cys(AF680)-CTCATACTCT-NH2 [AF680-PNA4897]
organ accumulation of remaining fluorescence (ex vivo scan of excised organs 48 h post i.v. administration): accumulated predominantly in the kidney and in the liver
time to distribution in the whole body (i.v. tail vein, 200 μL of 10 μM, nude mice, near-IR fluorescence imaging): < 5 min
